Data from paper PMC6766976 (Journal of Clinical Pharmacology, 2019).
Where two headings read alike, the source gives them in different places.

How the values were obtained:
cytochrome P450 (CYP) 3A = details: cited from earlier work
JAK 2 = details: cited from earlier work
plasma proteins = details: ref data on file at AbbVie; cited from earlier work
JAK 1 = details: cited from earlier work
[1] = cited from earlier work
[2] = Safety and tolerability assessments in the hepatic impairment study; assay type: in vivo, human; details: Single 15-mg dose
Outline: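 Open-label, single-dose study in subjects with mild or moderate hepatic impairment (Child-Pugh) and normal-function controls. Subjects were confined from the day before dosing and given the oral extended-release test compound after a 10-hour fast, then fasted 4 h post-dose. Adverse events, hematology, blood chemistry, vital signs, ECGs and physical exams were monitored. Treatment-emergent events were tabulated per hepatic group by MedDRA class and term.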

JAK 3 = details: cited from earlier work
[3] = assay type: in vivo, human
[4] = cited from earlier work; remark: listed apart in the source
Tyk2 = details: cited from earlier work
[5] = cited from earlier work; remark: listed apart in the source
[6] = Over the range of IR and ER doses evaluated in clinical studies; cited from earlier work
[7] = cited from earlier work; remark: listed apart in the source
[8] = IR formulation, relative to upadacitinib alone
[9] = Moderate hepatic impairment (outlier excluded)
[10] = Subjects with mild and moderate hepatic impairment

- AUC lower compared with mean AUC in subjects with normal hepatic function ([3]; 1 subject in the moderate hepatic impairment group (excluded from analyses)): approximately 70%
- Plasma concentration at 120 hours ([3]; All subjects and all groups, lower limit of quantitation 0.05 ng/mL): below the assay limit of quantification
- AUC central value higher compared with normal hepatic function ([3]; Mild hepatic impairment): 28%
- Cmax central value compared with normal hepatic function ([3]; Mild hepatic impairment): similar
- β (terminal-phase elimination rate constant) versus normal hepatic function ([3]; Mild hepatic impairment, ANCOVA): no statistically significant difference
- AUC central value higher compared with normal hepatic function [3, 9]: 24%
- Cmax central value higher compared with normal hepatic function [3, 9]: 43%
- Increase in upadacitinib exposure, AUC [3, 10]: < 30%
- Increase in upadacitinib exposure, Cmax [3, 10]: < 45%
SMILES: CC[C@@H]1CN(C(=O)NCC(F)(F)F)C[C@@H]1c1cnc2cnc3[nH]ccc3n12 [upadacitinib]
- Substrate status for cytochrome P450 (CYP) 3A (cytochrome P450 (CYP) 3A; Evaluated in phase 1 drug-interaction study with ketoconazole): nonsensitive substrate
- Increase in plasma AUC with coadministration of ketoconazole (cytochrome P450 (CYP) 3A; [8]): 75%
- Increase in plasma Cmax with coadministration of ketoconazole (cytochrome P450 (CYP) 3A; [8]): 70%
- Potency against JAK 2 compared with JAK 1 (JAK 2): less potent
- Plasma protein binding (plasma proteins): not extensively bound to plasma proteins
- Inhibition of JAK 1 (JAK 1): potently inhibits
- Dose eliminated unchanged in urine ([1]; IR dose): Approximately 20%
- Dose eliminated in urine and feces as metabolites ([1]; ref data on file at AbbVie): approximately 30%
- Changes in vital signs or hematology measurements [2]: No clinically significant changes
- Tolerability ([2]; all subjects): well tolerated
- Potency against JAK 3 compared with JAK 1 (JAK 3): less potent
- AUC higher compared with normal renal function ([4]; Mild renal impairment): 18%
- Cmax compared with normal renal function ([4]; Mild, moderate and severe renal impairment): similar
- AUC higher compared with normal renal function ([4]; Moderate renal impairment): 33%
- AUC higher compared with normal renal function ([4]; Severe renal impairment): 44%
- Potency against Tyk2 compared with JAK 1 (Tyk2): less potent
- Increase in upadacitinib exposure with a high-fat meal [5]: Approximately 20%
- Plasma exposure dose and time dependence [6]: approximately dose proportional and time independent
- Impact of baseline AST, ALT and bilirubin on upadacitinib exposure ([7]; Phase 1 to 3 studies, healthy subjects and subjects with RA): no impact
- Correlation of CYP2D6 metabolic phenotype with upadacitinib clearance [7]: not correlated
- Effect of age, weight, sex, race and ethnicity on upadacitinib exposure [7]: no clinically relevant effect
